From PubChem BioAssay
HCV NS3 hel inh = blocks Hepatitis C virus NS3 helicase unwinding; AID 1800; inhibition, % at 10.9 µM; 290,000 compounds, 0.56% hits; NS3 helicase DNA unwinding, Cy5 molecular beacon fluorescence;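 active = inhibition above the mean of all tested compounds plus 3 SD, set per campaign, cut at about 35% in these data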;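 note: 0% = DMSO wells and 100% = thioflavine S control wells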
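System: Hepatitis C virus NS3 helicase domain fragment enzyme | Reagent: Annealed dual-labelled DNA beacon duplex, ATP-started | Compound dosing: 10.9 µM single point, 0.8% DMSO | Incubation: 1 h reaction at 25 °C, ATP-initiated | Technique: Cy5 fluorescence | Evaluation: Percent inhibition from t60/t0 fluorescence ratio | Benchmarks: Low DMSO, high thioflavine S at 110 µM | Replication: Singlicate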
T cruzi inh = blocks replication of Trypanosoma cruzi; AID 1885; T. cruzi beta-gal in NIH3T3, luminescence, 90 h; 300,000 compounds, 1.4% hits; inhibition, % (test concentration not listed);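 active = mean inhibition across valid replicates above about 55%, limit read from the data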;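 note: signal also drops with host cell toxicity which is not excluded here; 0% = plate median of DMSO wells and 100% = zero luminescence signal; higher percent means less beta-gal luminescence so fewer parasites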
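Assay system: NIH/3T3 fibroblasts plus reporter T. cruzi. Amount: NIH/3T3 cells, 5,000 per well. Buffer or medium: DMEM, 2% fetal bovine serum. Doses: compound pinned at 50 nL/well, DMSO. Schedule: ≥90 h infection period, 3 h prior cell attachment. Signal: luminescent β-galactosidase signal after 60 min lysis. Read-out: parasite load inhibition, %.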
FID counter = counter-screen for HCV NS3 helicase inhibitors: DNA intercalator displacement | inhibition, % at 7.9 µM | 290,000 compounds, 0.17% hits | DNA fluorescent intercalator displacement, fluorescence; in the data active = inhibition above about 37%;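 note: 0% = vehicle and 100% = reference compound; higher means more ethidium bromide displaced from hairpin DNA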
MEKK3 PB1 HTS = modulators (inhibitors or enhancers) of MEK5 binding to human MEKK3 PB1 domain; Q99759; bead-based flow cytometry, Alexa488-MEK5 binding to MEKK3; actives lie on both sides; 0 = blocked by unlabeled MEK5, 100 = vehicle; binding response (% of control), % at 10 µM; 290,000 compounds, 1.4% hits;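 active = binding response more than 3 SD above or below the average of its plate-row segment, actives on both sides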;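 note: Alexa488 bead fluorescence after subtracting the streptavidin-only scavenger bead signal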
Target sequence (Q99759 whole entry, looked up, the tested form may be a part): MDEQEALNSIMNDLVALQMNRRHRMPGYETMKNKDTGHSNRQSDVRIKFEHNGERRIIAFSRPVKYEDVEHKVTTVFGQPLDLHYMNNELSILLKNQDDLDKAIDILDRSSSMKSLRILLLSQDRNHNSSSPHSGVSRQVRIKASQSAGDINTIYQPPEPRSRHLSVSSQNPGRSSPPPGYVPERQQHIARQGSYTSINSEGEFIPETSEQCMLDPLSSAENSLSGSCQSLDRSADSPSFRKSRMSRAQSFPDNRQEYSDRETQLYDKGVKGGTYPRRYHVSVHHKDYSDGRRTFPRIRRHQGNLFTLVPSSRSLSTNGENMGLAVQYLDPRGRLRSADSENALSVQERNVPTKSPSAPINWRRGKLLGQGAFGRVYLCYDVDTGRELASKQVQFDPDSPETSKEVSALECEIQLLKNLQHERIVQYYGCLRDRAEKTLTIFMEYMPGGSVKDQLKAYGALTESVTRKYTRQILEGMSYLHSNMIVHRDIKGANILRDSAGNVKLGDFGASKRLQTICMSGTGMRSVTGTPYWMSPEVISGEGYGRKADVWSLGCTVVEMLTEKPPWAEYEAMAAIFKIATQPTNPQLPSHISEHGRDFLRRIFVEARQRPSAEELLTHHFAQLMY
MEKK2wt PB1 HTS = raises or lowers MEK5 binding to wildtype human MEKK2 PB1 domain | bead flow cytometry, Alexa488-MEK5 binding to MEKK2 WT; actives lie on both sides | 290,000 compounds, 1.1% hits | binding response (% of control), % at 10 µM; in the data active = binding response below about 67% or above about 130%
MEKK2mut PB1 HTS = signal of MEK5 binding to mutant human MEKK2 PB1 domain | 290,000 compounds, 0.35% hits | bead flow cytometry, Alexa488-MEK5 binding to MEKK2 mutant | percent response, % at 10 µM; in the data active = percent response above about 24%, passing the limit was not always enough
An asterisk follows results filed as active; nt = no result shown; [ ] = dose if it differs, or a comment. Hits are enriched below; roughly 4.1% of the tested compounds scored in any of these assays.

SMILES	HCV NS3 hel inh	T cruzi inh	FID counter	MEKK3 PB1 HTS	MEKK2wt PB1 HTS	MEKK2mut PB1 HTS
OCCN1CCN(c2nc(-c3ccccc3)nc3c2oc2ccccc23)CC1	-58	19	43*	103	110	7
Cc1ccccc1C(=O)Nc1c(C(=O)N(CCN(C)C)Cc2ccco2)oc2ccccc12	-36	47	20	97	110	3
Cn1cnnc1SCC(=O)NC1CCCC1	18	-13	-9	101	102	7
CN(C)CCCN(C(=O)c1ccco1)c1nc2ccc(Br)cc2s1	-25	16	15	106	135	17
COc1ccc(CCNC(=O)CCN2C(=O)COc3ccc(C)cc32)cc1OC	2	14	-26	105	107	8
Cc1nn(S(=O)(=O)c2ccc([N+](=O)[O-])cc2)c(C)c1Sc1ccccc1	0	64*	-1	110	109	7
Cc1cc(C)c2nc(NNC(=O)c3ccc(S(=O)(=O)N4CCc5ccccc5C4)cc3)sc2c1	-2	59*	-18	88	92	2
CCn1nc(C)cc1C(=O)N1CCCC(C(=O)c2ccccc2SC)C1 (configuration not stated)	6	-21	-36	101	105	4
CCOC(=O)c1c(NC(=O)CN2CCCCC2)sc(CN(C)C)c1-c1ccccc1	3	68*	-12	97	100	3
Cc1ccc(C)c(N2CCN(C(=S)Nc3ccc4nc(N5CCN(C)CC5)cc(C)c4c3)CC2)c1	-72	51	47*	102	128	15
Cc1cc(/C=N/n2c(COc3ccccc3C)nc3ccccc3c2=O)c(O)c([N+](=O)[O-])c1	1	67*	-6	98	101	11
O=C(NC(NC(=S)Nc1ccccc1)C(Cl)(Cl)Cl)c1cccc(Cl)c1 (configuration not stated)	5	65*	0	103	122	9
CCOc1ccc(C(=O)C(C)OC(=O)c2nc(Cl)ccc2Cl)cc1 (configuration not stated)	nt	6	nt	nt	nt	nt
CCCN1CCN(CCCNC(=O)CCn2nc(-c3ccccc3)ccc2=O)CC1	0	-16	10	79	82	-19
COc1cc(OC)c(OC)cc1CNC(=O)CCN1C(=O)c2cccc([N+](=O)[O-])c2C1=O	7	0	-4	99	100	-3
O=C(NCCN1CCN(c2cccc(Cl)c2)CC1)Nc1ccccc1	-61	-3	17	108	110	3
CCN1CCc2c(C#N)c(NCc3ccccc3)nc(N(CC)CC)c2C1	-41	82*	30	99	111	-1
COc1ccc(NC(=O)c2cc(-c3cccnc3)nc3c(C)c(C)ccc23)c(OC)c1	-1	56*	-5	98	98	5
Cc1oc(-c2ccc(Cl)cc2)nc1CN1CCC(C(=O)NCc2cccnc2)CC1	-11	-12	7	105	112	3
Cc1ccc(C(C)C)c(OCc2ccc(C(=O)N/N=C/c3cccc(O)c3O)cc2)c1	6	58*	-9	100	118	3
Cc1cccc2sc(N(CCCN(C)C)C(=O)CCc3ccccc3)nc12	-89	62*	20	103	126	24
CC(C)c1ccc2[nH]c(O)c(N=NC(=O)c3cccc(S(=O)(=O)Nc4ccccc4Cl)c3)c2c1	-1	41	0	105	101	-1
COC(=O)C1=C[C@@H](C(=O)OC)[C@@H]2C3=C(C(=O)[C@]2(CC(C)C)NC(=O)c2ccccc2)[C@H](C)n2c(=O)n(-c4ccccc4)c(=O)n2[C@@H]3C1	nt	2	nt	109	105	5
FC(F)(F)COc1nc(N/N=C/c2cccnc2)nc(N2CCCCC2c2ccccn2)n1 (configuration not stated)	0	59*	-33	103	98	5
COc1ccc(C(Nc2ccccn2)c2c(NC(=O)c3ccco3)sc(C)c2C)cc1 (configuration not stated)	-3	63*	-7	124	99	0
SMILES	HCV NS3 hel inh	T cruzi inh	FID counter	MEKK3 PB1 HTS	MEKK2wt PB1 HTS	MEKK2mut PB1 HTS
COc1ccc(C2(CNC(=O)c3cccs3)CCOCC2)cc1	-1	-18	-6	101	101	-1
Cc1ccc(/C=C2\SC(=S)N(c3cccnc3)C2=O)o1	17	62*	-10	86	77	-4
CCCNC(=O)c1ccccc1NC(=O)COc1cccc2c1OC(C)(C)C2	nt	10	nt	nt	nt	nt
Cc1nn(C)c(C(=O)NNC(=O)NC2CCCCC2)c1Cl	1	-2	-7	100	106	2
Cc1ccc(S(=O)(=O)CCC(=O)c2cccc([N+](=O)[O-])c2)cc1	-12	58*	-6	101	106	8
C/C(Cn1cnc([N+](=O)[O-])n1)=N/NC(=O)COc1c(Cl)cc(Cl)cc1Cl	6	62*	-2	102	103	0
Cc1oc2c(CN3CCCC3)c(O)ccc2c(=O)c1-c1ccc(Cl)cc1	0	-8	8	97	76	-37
CN(Cc1ccc(Cl)s1)C(=O)CCl	-2	59*	2	102	95	-4
CCOc1ccc(CSCCNC(=S)Nc2ccccc2)cc1	-20	-13	-22	128*	106	0
COc1ccccc1C(=O)Nc1ccc(Cc2ccncc2)cc1	-4	2	-15	106	100	2
Cc1ccc(C(=O)CCS(=O)(=O)c2ccc(Br)cc2)cc1	-1	15	-16	100	107	6
COc1ccc(CCNCc2ccc(OCC(=O)N3CCCCC3)c(OC)c2)cc1OC	0	57*	5	96	97	-3
S=C(NCC1CCCCC1)Nc1ccc(Oc2ccccc2)cc1	-3	55*	-10	98	127	2
Cc1oc(-c2cccc(Cl)c2)nc1CN1CCC(C(=O)NCCCN2CCCC2=O)CC1	-2	-11	-1	102	103	3
Cc1c(CN2CCC(Oc3ccc(C(=O)N4CCCCC4)cc3)CC2)cnn1C	2	-1	-2	102	109	7
CC(=O)Nc1ccc(Nc2c([N+](=O)[O-])c(=O)n(-c3ccccc3)c3ccccc23)cc1	-9	-25	2	101	93	-5
COCc1nnc(NS(=O)(=O)c2ccc(F)cc2)s1	1	4	-4	101	99	13
Cc1ccc(Nc2nc(N/N=C/c3c[nH]c4ccccc34)nc(N3CCOCC3)n2)cc1	-77	41	-19	145*	121	2
COc1ccc(NCc2n[nH]c(=O)c3ccccc23)cc1	-1	-10	-4	97	97	-2
CC(C)C[C@H](NC(=O)N1CCn2c1nc1ccccc12)C(=O)NCC1CCCO1 (some centres not stated)	-2	-13	-33	101	103	-2
Cc1cc(C)nc(N/N=C/c2ccc(Cl)cc2)n1	-9	-27	-1	90	92	-34
CCCCc1ccc(/C(C)=N/Nc2cc(N3CCOCC3)nc(C)n2)cc1	-43	62*	-10	103	128	12
Cn1nc([N+](=O)[O-])nc1Oc1ccccc1	-2	79*	2	97	99	-5
